pCIP destab: compounds decreasing mouse p/CIP protein stability. F442A p/CIP-EGFP cells, EGFP fluorescence, 16 h. AID 1984. decrease of EGFP signal, % at 10 µM. hit rate 0.01% among 290,000;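 active = EGFP signal decrease of at least 30% at 10 µM or well 3 SD below plate mean, unless failing retest; inactive = the rest, including hits failing retest or dose response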
ABCB6 inh MLPCN: human ABCB6 transporter inhibition; Q9NP58; K562-ABCB6 porphyrin accumulation, flow cytometry, 1 h; hits give low values; fluorescence ratio to DMSO, % at 10 µM; hit rate 0.19% among 360,000;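 active = fluorescence ratio to DMSO below 75%, the collection mean minus 3 SD; inconclusive = too few cells collected in the well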;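 note: signal is porphyrin accumulated inside mitochondria; 100% equals median channel fluorescence of DMSO control wells; lower ratio means ABCB6 inhibition with less porphyrin fluorescence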
Target sequence (Q9NP58 whole entry, looked up): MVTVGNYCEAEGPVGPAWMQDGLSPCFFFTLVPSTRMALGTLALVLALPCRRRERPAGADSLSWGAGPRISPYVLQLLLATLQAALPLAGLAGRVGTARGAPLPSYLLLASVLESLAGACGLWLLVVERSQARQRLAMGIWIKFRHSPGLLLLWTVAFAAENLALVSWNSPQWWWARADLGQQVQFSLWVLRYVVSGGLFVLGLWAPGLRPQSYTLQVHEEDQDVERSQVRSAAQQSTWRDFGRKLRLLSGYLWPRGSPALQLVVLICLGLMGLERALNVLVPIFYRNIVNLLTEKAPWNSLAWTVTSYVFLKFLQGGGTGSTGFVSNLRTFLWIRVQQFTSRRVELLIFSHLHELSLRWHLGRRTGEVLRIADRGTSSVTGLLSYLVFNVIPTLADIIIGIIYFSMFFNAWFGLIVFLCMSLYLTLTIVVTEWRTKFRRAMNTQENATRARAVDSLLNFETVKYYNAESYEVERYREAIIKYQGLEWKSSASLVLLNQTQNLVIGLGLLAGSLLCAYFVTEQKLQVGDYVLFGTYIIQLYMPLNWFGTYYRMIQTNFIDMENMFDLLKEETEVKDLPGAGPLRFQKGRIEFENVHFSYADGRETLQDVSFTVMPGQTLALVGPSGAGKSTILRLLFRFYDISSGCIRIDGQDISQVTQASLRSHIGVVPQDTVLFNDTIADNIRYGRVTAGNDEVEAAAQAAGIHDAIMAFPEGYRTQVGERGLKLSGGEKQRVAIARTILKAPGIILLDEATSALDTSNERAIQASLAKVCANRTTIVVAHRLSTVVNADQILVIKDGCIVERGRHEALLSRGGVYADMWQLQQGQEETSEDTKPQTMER
Dynein transport: dynein cargo transport inhibition; 3617.4 mouse cells, GR-EGFP nuclear translocation imaging; test concentration mostly 20 µM; stimulated with dexamethasone, 1 µM; hits give low values; z-score, hits read low; hit rate 0.47% among 220,000; AID 1381;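 active = plate z-score of nuclear minus cytoplasmic receptor signal below a set negative limit, without overly bright fluorescence or cell loss, cut at about -3.5 in these data, passing the limit was not always enough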;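 note: z-score of nuclear minus cytoplasmic ring GR-EGFP intensity difference per well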
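Buffer or medium – tet-free medium with charcoal-stripped serum · Signal – automated 10x imaging of fixed Hoechst-stained cells · Also added – dexamethasone agonist, 1.0 µM final, for 30 min · Incubation – induction 48 h, compound 1 h, agonist 30 min · Read-out – GR-EGFP nuclear translocation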
V-ATPase pHluor: alters yeast V-ATPase proton transport; S. cerevisiae, pHLuorin cytosolic pH fluorescence; response, % at 10 µM; hit rate 0.37% among 350,000; in the data active = response mostly above about 7.3%, no sharp cut-off; inactive = mostly below about 5.4%; note: actives read high
KCC2 mod: KCC2 (human) Cl- transport modulation; KCC2 cells, thallium flux FluoZin-2 fluorescence; B-score of Tl+ flux slope (higher = more flux/activation; lower = inhibition) at 10 µM; hit rate 2.2% among 190,000; AID 1456;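 active = thallium flux slope and its plate-corrected score both differing from the plate sample mean at a set confidence after two filtering rounds, in either direction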;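 note: slope of fluorescence scaled to starting intensity during 10 to 20 s after thallium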
KCC2 secondary: KCC2 (human) modulation, secondary assay; shares compounds with KCC2 mod; HEK293-KCC2, thallium flux, FluoZin2 fluorescence; hits give high values; normalised thallium flux (F/F0 slope) at 10 µM; hit rate 15% among 3,700;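 active = thallium flux slope above the same plate's solvent-only control mean plus 3 SD; inconclusive = the two replicate wells disagree; inactive = no significant difference from solvent-only control wells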
KCC2 bumet counter: thallium flux despite bumetanide block in KCC2 cells, secondary assay 3 | shares compounds with KCC2 mod | HEK293-KCC2 + bumetanide/ouabain, thallium flux FluoZin2; hits give high values | normalized thallium flux at 10 µM | hit rate 49% among 3,700;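 active = thallium entry rate above the same plate's blocked-transporter control wells by more than 3 SD; inconclusive = the two repeat wells disagree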;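 note: raw slope of fluorescence over initial fluorescence between 10 and 20 s after thallium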
KCC2 secondary2: confirmation of human KCC2 transport modulators. shares compounds with KCC2 mod. HEK293-KCC2, thallium flux FluoZin2 fluorescence; actives lie on both sides; F/F0 rise rate, 10–20 s post-thallium. normalized thallium flux at 10 µM. hit rate 23% among 3,700. AID 1715;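 active = thallium flux slope more than 3 SD above or below the plate's solvent-only control mean, mostly below; inconclusive = the two repeat wells disagreed; inactive = no significant shift from solvent-only controls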;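 note: raw slope with 0.1% DMSO as baseline and bumetanide as block control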
HEK293 Tl flux: acts in parental HEK cells, KCC2 counter-screen | shares compounds with KCC2 mod | HEK293 parental cells, thallium flux FluoZin2, ouabain; baseline-ratio fluorescence slope, 10–20 s after thallium | thallium flux rate (normalised fluorescence) at 10 µM | hit rate 46% among 3,700 | AID 1716;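 active = thallium flux rate significantly above the same plate's solvent-only control wells, beyond their mean plus 3 SD; inconclusive = the two replicate wells gave conflicting results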
KCC2 retest ouab: KCC2 (human) modulation, ouabain retest; raw Tl+ flux slope (below DMSO = inhibition, above = activation) at 10 µM; HEK293-KCC2, thallium flux FluoZin2 fluorescence; bidirectional: low = inhibitor, high = activator; hit rate 48% among 3,700; shares compounds with KCC2 mod;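 active = thallium flux slope beyond 3 SD from same-plate DMSO control mean in most replicates, usually higher, sometimes lower; inconclusive = repeat tests gave conflicting results; inactive = no significant difference from controls in most replicates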;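 note: slope of initial-normalized fluorescence between seconds 10 and 20 after thallium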
HEK293 Tl flux2: parental HEK flux effect, counter-screen 2; hit rate 33% among 3,700; HEK293 parental, thallium flux FluoZin-2 fluorescence slope; shares compounds with KCC2 mod; AID 1718; thallium flux slope at 10 µM;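 active = thallium flux slope above the same plate's solvent-control mean plus 3 SD in both duplicate wells; inconclusive = duplicate wells that disagreed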;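 note: run without ouabain in cells lacking the KCC2 cotransporter; slope of fluorescence scaled to its starting value between 10 and 20 s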
Starred values were filed as active, the others as inactive; ? = inconclusive; . = no result given. Only a selection was taken, and hits are over-represented in it overall.

SMILES	pCIP destab	ABCB6 inh MLPCN	Dynein transport	V-ATPase pHluor	KCC2 mod	KCC2 secondary	KCC2 bumet counter	KCC2 secondary2	HEK293 Tl flux	KCC2 retest ouab	HEK293 Tl flux2
O=C(NCc1ccccn1)c1cc(S(=O)(=O)N2CCN(c3ccccc3)CC2)ccc1Cl	-3	88	0.092	1	.	0.0067	0.0042	0.026*	0.0076	?	0.011
O=C(OCC(=O)N1CCCc2ccccc21)c1cccc(C(F)(F)F)c1	.	96	.	3	.	.	.	.	.	.	.
O=S(=O)(c1ccccc1)N1CCN=C1SCc1ccccc1	2	96	-0.54	.	-3.6*	0.0058	?	0.028	0.0068	0.015*	0.0098
Cc1cc(C)cc(-n2cccc2/C=C2/C(=N)N3C(=NC2=O)SN=C3S(C)(=O)=O)c1	8	101	0.41	1	-3.7	.	.	.	.	.	.
CN(C)S(=O)(=O)c1cc(NC(=O)CSc2ncc(C(F)(F)F)cc2Cl)ccc1Cl	-21	122	-0.28	-2	50*	0.0078	0.0047	?	0.0075	0.019	0.011
COCCn1c(=S)[nH]c2ccc(N(C)C)cc2c1=O	-15	98	1.9	0	3.2*	0.0066	0.0083*	0.029	0.0095*	0.019	0.012*
COc1ccc(-n2nc(C(=O)NCC(=O)NCC3CCCO3)c3ccccc3c2=O)cc1 (stereo not given)	-8	97	0.63	4	-0.24	.	.	.	.	.	.
Cc1noc(/C=C/N(C)C)c1S(=O)(=O)N(C)CC(=O)NC1CCCCC1	10	94	0.0071	1	-7.1*	0.01	0.0072	0.03	?	?	0.01
CCOc1ccc(S(=O)(=O)N2CCCC2)c2ccccc12	.	97	.	-1	.	.	.	.	.	.	.
CCCS(=O)(=O)NC(=O)C1(C)CCN(C(=O)c2ccc(OC)c(F)c2)C1 (stereo not given)	.	99	.	.	.	.	.	.	.	.	.
CCc1cc2cccc(C)c2nc1SCC(=O)NNC(=O)c1ccco1	-7	97	-0.16	0	.	0.0096	0.01*	0.032	0.011*	0.021	0.011
CCc1nc2c(OCC(=O)c3ccc(F)cc3)cccn2c1N(C)C(=O)c1ccc(OC)cc1	.	97	.	.	.	.	.	.	.	.	.
O=C(O)c1cccc(-n2sc3ccccc3c2=O)c1	.	103	.	-23	.	.	.	.	.	.	.
CCOc1ccc(S(=O)(=O)N2CCCC(C(=O)NC3CC3)C2)cc1Cl (stereo not given)	.	95	.	-8	.	.	.	.	.	.	.
COCCNc1ncnc2c1ncn2[C@H]1CN(Cc2ccc(-c3ccccc3)cc2)C[C@@H](CO)O1	.	90	.	.	.	.	.	.	.	.	.
O=C(O)c1ccccc1-c1ccccc1C(=O)Nc1cccc(-c2nc3ccccc3o2)c1	1	95	0.61	0	-5.8*	0.0064	0.0057*	0.026*	?	0.013*	?
CC(C)(C)C(=O)NC(=S)NNC(=O)C(c1ccccc1)c1ccccc1	-13	90	-0.86	2	5.8*	0.011	0.023*	0.041	?	0.03*	0.013
Cc1ccc(NC(=O)CSCc2ccc(F)cc2)cc1	7	99	-0.12	1	-0.76	.	.	.	.	.	.
CCN1C(=O)C(CC(=O)NCCc2ccccc2)N(NC(=O)c2ccc(Br)cc2)C1=S (stereo not given)	.	96	.	-2	.	.	.	.	.	.	.
COc1ccc(C)cc1N(C(=O)c1ccco1)C(C(=O)NC1CCCC1)c1ccc(N2CCOCC2)cc1 (stereo not given)	-18	98	.	0	.	.	.	.	.	.	.
COCC(C)n1c(C)cc(C(=O)CSc2ccc(NC(C)=O)cc2)c1C (stereo not given)	0	101	2.4	6	-5.8*	0.0082	0.0056	0.035	0.0079	0.02	0.012
O=C(C1CCN(S(=O)(=O)c2cccc3nsnc23)CC1)N1CCc2ccccc2C1	-7	93	-0.14	7	-6*	0.01	0.0068	0.023*	0.008	0.015*	0.011
COCOc1ccc(-c2ncc(OC)nc2NC(=O)c2ccsc2)cc1	.	91	.	.	.	.	.	.	.	.	.
CC1(C)C2CCC(CN=C(N)CSS(=O)(=O)O)C1C2 (stereo not given)	.	96	.	2	.	.	.	.	.	.	.
O=C(NNc1ccccc1)NC(Cc1ccccc1)C(=O)O (stereo not given)	.	95	.	3	.	.	.	.	.	.	.
SMILES	pCIP destab	ABCB6 inh MLPCN	Dynein transport	V-ATPase pHluor	KCC2 mod	KCC2 secondary	KCC2 bumet counter	KCC2 secondary2	HEK293 Tl flux	KCC2 retest ouab	HEK293 Tl flux2
Cc1ccc(C)c(NC(=S)NNC(=O)c2csc(C)c2C)c1	-11	100	0.2	-4	11*	0.016*	0.041*	0.038	0.04*	0.042*	0.015*
COc1cc(C(=O)NC(=S)NNC(=O)c2ccc3c(c2)OCO3)cc(OC)c1OC	5	103	-0.4	1	5.1*	0.01	0.013*	0.033	?	?	0.011
COC(=O)CCC(=O)Nc1ccc(NC(=O)CCC(=O)OC)cc1	-15	99	-0.33	2	-0.0022	.	.	.	.	.	.
Cc1ccc(S(=O)(=O)NCCCNS(C)(=O)=O)cc1	0	86	0.71	1	0.83	.	.	.	.	.	.
O=C(Nn1c(O)c(C=C2N=c3ccccc3=N2)sc1=S)c1ccccc1Cl	6	98	-0.34	-6	-4.4*	0.017	0.0048	0.02*	0.0077	0.014	0.012
Cc1cc2nc(-c3ccccc3Br)n(/C=C(\c3ccccc3)n3c(=O)[nH]c4ccccc43)c2cc1C	.	97	.	.	.	.	.	.	.	.	.
CCOC(=O)C1CC(=NO)c2ccc(OC)c(OC)c2C1 (stereo not given)	.	96	.	3	.	.	.	.	.	.	.
O=C1OCCC1Sc1nc2ccccc2c(=O)n1Cc1ccc(F)cc1 (stereo not given)	0	93	-0.47	-1	39*	0.025*	0.14*	?	0.062*	0.097*	0.033*
O=S(=O)(c1cnc(Cl)c(Cl)c1)N1CCCc2ccccc21	-11	104	-1.6	0	-0.91	.	.	.	.	.	.
COc1cccc(/C=N/N2C(=O)CSC2=S)c1O	6	97	-0.84	0	3.5*	0.013*	0.016*	0.033	0.01*	?	?
O=C(CCNS(=O)(=O)c1cccc(C(F)(F)F)c1)NCc1ccco1	.	95	.	0	.	.	.	.	.	.	.

Bioassay records from PubChem BioAssay.
